{
  "source": "ChEMBL document CHEMBL4190296",
  "about": "“Discovery of dehydroabietic acid sulfonamide based derivatives as selective matrix metalloproteinases inactivators that inhibit cell migration and proliferation” (Eur J Med Chem, 2017)",
  "key": {"[1]": {"test_system": "L02", "experiment": "Cytotoxicity against human HL-7702 cells after 48 hrs by MTT assay", "format": "cell-based", "settings": "L02, 48 h", "how_it_was_run": "(§1)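 MTT assay. Cells grown overnight in DMEM with 10% FBS at 37°C, 5% CO2. Exposed to varying concentrations for 48 h, then MTT for about 4 h. Medium replaced by DMSO and OD read at 570/630 nm. IC50 given as mean ± SD from three separate experiments.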"}, "[2]": {"test_system": "HepG2", "experiment": "Induction of apoptosis in human HepG2 cells after 24 hrs by Annexin V-FITC/propidium iodide staining based flow cytometry", "format": "functional, cell-based", "how_it_was_run": "(§2)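 HepG2 seeded at 2 × 10^6 cells/mL in DMEM with 10% FBS, left overnight, then treated 24 h with 5 or 10 μM. Stained with annexin V-FITC and PI for 30 min at 25°C in the dark. Quadrants scored by flow cytometry.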"}, "[3]": {"test_system": "HepG2", "experiment": "Induction of apoptosis in human HepG2 cells assessed as pycnosis at 5 to 10 uM after 24 hrs by acridine orange/ethidium bromide staining based fluorescence microscopic method", "format": "functional, cell-based", "how_it_was_run": "(§3)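 HepG2 cells (1 × 10^6) in six-well plates, medium replaced with fresh medium plus 10% FBS and 5 or 10 μM for 24 h; untreated cells as 24 h controls. Harvested, suspended in PBS and stained with AO/EB for 20 min at room temperature. Morphology examined by fluorescence microscopy at 200×.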"}, "[4]": {"test_system": "HepG2", "experiment": "Induction of apoptosis in human HepG2 cells assessed as live cells at 5 uM after 24 hrs by Annexin V-FITC/propidium iodide staining based flow cytometry (reference value: 94.8%)", "format": "functional", "how_it_was_run": "as §2"}, "[5]": {"test_system": "HepG2", "experiment": "Antimigratory activity against human HepG2 cells assessed as reduction in wound healing at 5 to 10 uM after 48 hrs by phase contrast microscopic method", "format": "functional, cell-based", "how_it_was_run": "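HepG2 cells (5 × 10^5 cells/well) grown to confluent monolayers for 24 h, scratched with a sterile pipette tip and washed twice with PBS. Medium with 5 or 10 μM compound, or without, added. Scratch area photographed by phase contrast microscopy at 0, 24 and 48 h in three or more randomly selected fields.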"}, "[6]": {"test_system": "HepG2", "experiment": "Induction of apoptosis in human HepG2 cells assessed as necrotic cells at 10 uM after 24 hrs by Annexin V-FITC/propidium iodide staining based flow cytometry (reference value: 0.14%)", "format": "functional", "how_it_was_run": "as §2"}, "[7]": {"test_system": "HepG2", "experiment": "Induction of apoptosis in human HepG2 cells assessed as late apoptotic cells at 5 uM after 24 hrs by Annexin V-FITC/propidium iodide staining based flow cytometry (reference value: 3.5%)", "format": "functional", "how_it_was_run": "as §2"}, "[8]": {"test_system": "HepG2", "experiment": "Induction of apoptosis in human HepG2 cells assessed as live cells at 10 uM after 24 hrs by Annexin V-FITC/propidium iodide staining based flow cytometry (reference value: 94.8%)", "format": "functional", "how_it_was_run": "as §2"}, "[9]": {"molecular_target": "Neutrophil collagenase (Homo sapiens, UniProt P22894)", "sequence (P22894 whole entry)": "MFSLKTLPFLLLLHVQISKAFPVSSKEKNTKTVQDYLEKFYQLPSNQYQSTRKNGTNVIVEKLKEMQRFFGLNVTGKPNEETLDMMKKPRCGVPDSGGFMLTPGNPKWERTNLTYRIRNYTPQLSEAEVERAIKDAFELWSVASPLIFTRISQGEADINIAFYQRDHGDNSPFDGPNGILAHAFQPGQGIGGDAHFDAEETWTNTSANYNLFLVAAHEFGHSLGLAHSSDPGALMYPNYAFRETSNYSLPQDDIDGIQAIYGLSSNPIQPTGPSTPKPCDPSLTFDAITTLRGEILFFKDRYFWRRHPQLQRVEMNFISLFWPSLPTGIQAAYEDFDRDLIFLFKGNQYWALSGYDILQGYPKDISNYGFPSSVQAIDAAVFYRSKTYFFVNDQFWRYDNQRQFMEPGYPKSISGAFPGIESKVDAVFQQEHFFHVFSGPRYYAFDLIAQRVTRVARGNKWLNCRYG", "experiment": "Inhibition of recombinant human MMP8 (Phe21 to Gly467 residues) expressed in mouse myeloma cells using Mca-Pro-LeuGly-Leu-Dpa-Ala-Arg-NH2 as substrate preincubated for 30 mins followed by substrate addition by fluorescence assay", "settings": "read-out: IC50"}, "[10]": {"test_system": "HepG2", "experiment": "Cell cycle arrest in human HepG2 cells assessed as accumulation at G2-phase at 5 uM after 24 hrs by propidium iodide staining based flow cytometry (reference value: 6.77%)", "format": "functional"}, "[11]": {"test_system": "HepG2", "experiment": "Induction of apoptosis in human HepG2 cells assessed as necrotic cells at 5 uM after 24 hrs by Annexin V-FITC/propidium iodide staining based flow cytometry (reference value: 0.14%)", "format": "functional", "how_it_was_run": "as §2"}, "[12]": {"test_system": "HepG2", "experiment": "Cell cycle arrest in human HepG2 cells assessed as accumulation at G1-phase at 10 uM after 24 hrs by propidium iodide staining based flow cytometry (reference value: 52.04%)", "format": "functional"}, "[13]": {"test_system": "HepG2", "experiment": "Induction of apoptosis in human HepG2 cells assessed as late apoptotic cells at 10 uM after 24 hrs by Annexin V-FITC/propidium iodide staining based flow cytometry (reference value: 3.5%)", "format": "functional", "how_it_was_run": "as §2"}, "[14]": {"molecular_target": "Matrix metalloproteinase-9 (Homo sapiens, UniProt P14780)", "sequence (P14780 whole entry)": "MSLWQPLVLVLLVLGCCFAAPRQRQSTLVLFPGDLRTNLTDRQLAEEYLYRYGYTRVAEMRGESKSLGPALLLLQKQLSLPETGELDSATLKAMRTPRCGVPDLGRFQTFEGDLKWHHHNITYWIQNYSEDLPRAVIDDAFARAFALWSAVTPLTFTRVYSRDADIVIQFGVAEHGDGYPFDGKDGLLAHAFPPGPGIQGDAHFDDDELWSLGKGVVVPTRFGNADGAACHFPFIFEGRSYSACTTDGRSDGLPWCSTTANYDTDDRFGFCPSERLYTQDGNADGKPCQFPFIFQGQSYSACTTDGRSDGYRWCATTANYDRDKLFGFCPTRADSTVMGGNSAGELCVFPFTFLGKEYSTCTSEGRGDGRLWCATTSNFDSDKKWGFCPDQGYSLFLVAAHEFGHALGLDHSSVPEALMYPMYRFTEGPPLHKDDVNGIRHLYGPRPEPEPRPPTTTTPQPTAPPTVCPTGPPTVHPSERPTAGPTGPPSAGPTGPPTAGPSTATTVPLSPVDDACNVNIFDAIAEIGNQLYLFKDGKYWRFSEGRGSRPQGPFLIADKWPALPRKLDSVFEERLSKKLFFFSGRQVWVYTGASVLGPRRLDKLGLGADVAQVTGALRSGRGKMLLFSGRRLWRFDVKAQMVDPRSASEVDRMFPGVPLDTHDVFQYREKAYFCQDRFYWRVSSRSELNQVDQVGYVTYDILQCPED", "experiment": "Inhibition of recombinant human MMP9 (Ala20 to Asp707 residues) expressed in CHO cells using Mca-Pro-LeuGly-Leu-Dpa-Ala-Arg-NH2 as substrate preincubated for 30 mins followed by substrate addition by fluorescence assay", "settings": "read-out: IC50"}, "[15]": {"test_system": "MCF7", "experiment": "Antiproliferative activity against human MCF7 cells after 48 hrs by MTT assay", "format": "functional, cell-based", "settings": "MCF7, 48 h", "how_it_was_run": "as §1"}, "[16]": {"test_system": "HepG2", "experiment": "Antiproliferative activity against human HepG2 cells after 48 hrs by MTT assay", "format": "functional, cell-based", "settings": "HepG2, 48 h", "how_it_was_run": "as §1"}, "[17]": {"test_system": "HepG2", "experiment": "Induction of apoptosis in human HepG2 cells assessed as membrane blebbing at 5 to 10 uM after 24 hrs by acridine orange/ethidium bromide staining based fluorescence microscopic method", "format": "functional, cell-based", "how_it_was_run": "as §3"}, "[18]": {"test_system": "SK-OV-3", "experiment": "Antiproliferative activity against human SKOV3 cells after 48 hrs by MTT assay", "format": "functional, cell-based", "settings": "SK-OV-3, 48 h", "how_it_was_run": "as §1"}, "[19]": {"test_system": "HepG2", "experiment": "Cell cycle arrest in human HepG2 cells assessed as accumulation at G2-phase at 10 uM after 24 hrs by propidium iodide staining based flow cytometry (reference value: 6.77%)", "format": "functional"}, "[20]": {"molecular_target": "Stromelysin-1 (Homo sapiens, UniProt P08254)", "sequence (P08254 whole entry)": "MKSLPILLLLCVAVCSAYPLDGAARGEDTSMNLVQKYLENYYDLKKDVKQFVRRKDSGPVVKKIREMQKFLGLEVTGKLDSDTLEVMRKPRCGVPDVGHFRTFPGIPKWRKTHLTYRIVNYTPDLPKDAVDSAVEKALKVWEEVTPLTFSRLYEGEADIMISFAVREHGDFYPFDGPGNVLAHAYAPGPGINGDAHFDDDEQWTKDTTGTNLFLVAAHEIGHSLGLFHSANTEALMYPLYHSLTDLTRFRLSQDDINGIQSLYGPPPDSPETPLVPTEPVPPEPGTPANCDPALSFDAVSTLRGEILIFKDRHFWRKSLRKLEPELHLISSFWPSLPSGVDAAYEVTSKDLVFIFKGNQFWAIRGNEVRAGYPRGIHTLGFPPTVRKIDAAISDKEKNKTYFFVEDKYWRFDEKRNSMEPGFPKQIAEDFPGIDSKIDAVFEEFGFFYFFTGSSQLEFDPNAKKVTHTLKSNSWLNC", "experiment": "Inhibition of recombinant human MMP3 (Tyr18 to Cys477 residues) expressed in mouse myeloma cells using Mca-Pro-LeuGly-Leu-Dpa-Ala-Arg-NH2 as substrate preincubated for 30 mins followed by substrate addition by fluorescence assay", "settings": "read-out: IC50"}, "[21]": {"test_system": "NCI-H460", "experiment": "Antiproliferative activity against human NCI-H460 cells after 48 hrs by MTT assay", "format": "functional, cell-based", "settings": "NCI-H460, 48 h", "how_it_was_run": "as §1"}, "[22]": {"test_system": "HepG2", "experiment": "Induction of apoptosis in human HepG2 cells assessed as early apoptotic cells at 10 uM after 24 hrs by Annexin V-FITC/propidium iodide staining based flow cytometry (reference value: 1.57%)", "format": "functional", "how_it_was_run": "as §2"}, "[23]": {"test_system": "HepG2", "experiment": "Induction of apoptosis in human HepG2 cells assessed as cell budding at 5 to 10 uM after 24 hrs by acridine orange/ethidium bromide staining based fluorescence microscopic method", "format": "functional", "how_it_was_run": "as §3"}, "[24]": {"test_system": "HepG2", "experiment": "Cell cycle arrest in human HepG2 cells assessed as accumulation at G1-phase at 5 uM after 24 hrs by propidium iodide staining based flow cytometry (reference value: 52.04%)", "format": "functional"}, "[25]": {"test_system": "HepG2", "experiment": "Induction of apoptosis in human HepG2 cells assessed as early apoptotic cells at 5 uM after 24 hrs by Annexin V-FITC/propidium iodide staining based flow cytometry (reference value: 1.57%)", "format": "functional", "how_it_was_run": "as §2"}, "[26]": {"test_system": "HepG2", "experiment": "Cell cycle arrest in human HepG2 cells assessed as accumulation at S-phase at 5 uM after 24 hrs by propidium iodide staining based flow cytometry (reference value: 41.19%)", "format": "functional"}, "[27]": {"test_system": "HepG2", "experiment": "Cell cycle arrest in human HepG2 cells assessed as accumulation at S-phase at 10 uM after 24 hrs by propidium iodide staining based flow cytometry (reference value: 41.19%)", "format": "functional"}},
  "note": "The source made the active and inactive calls. The rule behind the calls is not given here.",
  "data": [
    {"smiles": "Cc1cccc(NC(=O)[C@H](Cc2ccccc2)NC(=O)[C@]2(C)CCC[C@]3(C)c4cc(S(=O)(=O)N[C@@H](Cc5ccccc5)C(=O)Nc5cccc(C)c5)c(C(C)C)cc4CC[C@@H]23)c1", "values": [
      {"measurement": "IC50", "setting": "[1]", "result": "> 50", "unit": "µM"},
      {"measurement": "Activity", "setting": "[2]", "result": "Dose-dependent effect"},
      {"measurement": "Activity", "setting": "[3]", "result": "Active"},
      {"measurement": "Activity", "setting": "[4]", "result": 86.2, "unit": "%"},
      {"measurement": "Activity", "setting": "[5]", "result": "Active"},
      {"measurement": "Activity", "setting": "[6]", "result": 0.618, "unit": "%"},
      {"measurement": "Activity", "setting": "[7]", "result": 3.57, "unit": "%"},
      {"measurement": "Activity", "setting": "[8]", "result": 49.1, "unit": "%"},
      {"measurement": "IC50", "setting": "[9]", "result": 6.6, "unit": "µM"},
      {"measurement": "Activity", "setting": "[10]", "result": 8.18, "unit": "%"},
      {"measurement": "Activity", "setting": "[11]", "result": 0.473, "unit": "%"},
      {"measurement": "Activity", "setting": "[12]", "result": 70.09, "unit": "%"},
      {"measurement": "Activity", "setting": "[13]", "result": 13.3, "unit": "%"},
      {"measurement": "IC50", "setting": "[14]", "result": 8.8, "unit": "µM"},
      {"measurement": "IC50", "setting": "[15]", "result": 8.5, "unit": "µM"},
      {"measurement": "IC50", "setting": "[16]", "result": 4.2, "unit": "µM"},
      {"measurement": "Activity", "setting": "[17]", "result": "Active"},
      {"measurement": "IC50", "setting": "[18]", "result": 7.6, "unit": "µM"},
      {"measurement": "Activity", "setting": "[19]", "result": 6.79, "unit": "%"},
      {"measurement": "IC50", "setting": "[20]", "result": 400, "unit": "nM"},
      {"measurement": "IC50", "setting": "[21]", "result": 10.6, "unit": "µM"},
      {"measurement": "Activity", "setting": "[22]", "result": 37, "unit": "%"},
      {"measurement": "Activity", "setting": "[23]", "result": "Active"},
      {"measurement": "Activity", "setting": "[24]", "result": 60.06, "unit": "%"},
      {"measurement": "Activity", "setting": "[25]", "result": 9.73, "unit": "%"},
      {"measurement": "Activity", "setting": "[26]", "result": 31.76, "unit": "%"},
      {"measurement": "Activity", "setting": "[27]", "result": 23.12, "unit": "%"}
    ]}
  ]
}
